High-throughput results deposited in PubChem BioAssay by Broad Institute.
Not all results are given here.
PGC1a Ac signal: compounds raising PGC1a acetylation signal, primary screen, PGC1a modulator project, cell-based, U2OS, AlphaScreen, signal-increasing mode. overnight. activation, % at 15.6 µM. 350,000 tested, 0.21% active. AID 651723, 2012;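 active = every replicate reaching activation of at least 50%, whatever the mean replicate activation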;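 also: hits raise the AlphaScreen acetylation signal above neutral controls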
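detection = AlphaScreen lysate read | assay system = U2OS cells expressing flag-PGC1a plus GCN5 | input = 7000 cells/well | dosing = one concentration | times = compound overnight at 37 °C, each detection step 1 h RT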
* marks the source's active call; other numbers are inactive results.

C[C@@H]1CN([C@@H](C)CO)C(=O)CCCn2nncc2CO[C@@H]1CN(C)C(=O)NC1CCCCC1 was read as PGC1a Ac signal -51.
`C[C@@H]1CN([C@H](C)CO)C(=O)CCCn2nncc2CO[C@@H]1CN(C)S(=O)(=O)c1cn(C)cn1` gave PGC1a Ac signal -101.
`C[C@H](CO)N1C[C@H](C)[C@@H](CN(C)CC2CCCCC2)Oc2c(NC(=O)c3nc4ccccc4s3)cccc2C1=O` gave PGC1a Ac signal -55.
Screening N#C/C(=C/c1ccc(N2CCCCCC2)o1)c1ccc(F)cc1 returned PGC1a Ac signal 91*.
`CN1c2ccccc2C2(C)CCCC3=Cc4cccc([N+](=O)[O-])c4OC312` (stereo not given) gave PGC1a Ac signal 69*.
For O=C1Nc2c(Br)cc(Br)c3cccc1c23 the results were PGC1a Ac signal -40.
Screening Cc1ccc(OC[C@H](O)[C@H](C)NC(C)C)c2c1CCC2 returned PGC1a Ac signal -45.
Cc1cccc(NC(=O)CNC(=O)Cn2ncc(Cl)c(Cl)c2=O)c1C was read as PGC1a Ac signal -51.
For O=C(NCC[C@@H]1CC[C@H](NS(=O)(=O)c2ccccc2)[C@@H](CO)O1)c1ccccc1F the results were PGC1a Ac signal -53.
`Cc1cccc(C)c1OC1(c2ccccc2)OC(=O)c2ccccc21` (stereo not given) gave PGC1a Ac signal 72*.
CCOc1cc(/C=C2\CN(C)C/C(=C\c3ccc(O)c(OCC)c3)C2=O)ccc1O was read as PGC1a Ac signal -53.
Screening CC1CCCC(C)N1C(=S)NCc1ccco1 (stereo not given) returned PGC1a Ac signal -47.
`COc1ccc(-c2cnc3c(c2)C(=O)N([C@H](C)CO)C[C@H](C)[C@@H](CN(C)C(=O)C2CCC2)O3)cc1` gave PGC1a Ac signal -44.
For CC(=O)N(Cc1ccc(F)cc1)C1=C(NCCc2ccccc2)C(=O)c2ccccc2C1=O the results were PGC1a Ac signal -84.
For Cn1nnnc1Sc1ncnc2scc(-c3ccc(C#N)cc3)c12 the results were PGC1a Ac signal 74*.
Screening Cc1nnc(NC(=O)CSc2ncc(-c3ccccc3)[nH]2)s1 returned PGC1a Ac signal -88.
Screening O=C(NCc1ccc2c(c1)OCO2)c1nc(S(=O)(=O)Cc2ccccc2)ncc1Cl returned PGC1a Ac signal 74*.
For COc1ccc(NC(=O)N[C@@H]2CC[C@H](CCn3cc(-c4ccccc4F)nn3)O[C@H]2CO)cc1 the results were PGC1a Ac signal -62.
For Cc1ccc(O)c(C(=O)c2cnc3c(c2)CN(CCC(C)C)C(=O)N3)c1 the results were PGC1a Ac signal 70*.
CCOC(=O)c1ccc(N2C(=O)C=CC2=O)cc1 was read as PGC1a Ac signal -46.
`CCc1nc(SCC(=O)N2c3ccccc3Sc3ccccc32)c2ccccc2n1` gave PGC1a Ac signal -43.
COc1ccc(S(=O)(=O)NCCC(=O)NCc2ccc(F)cc2)cc1 was read as PGC1a Ac signal -80.
`N#Cc1ccc(CCc2ccccc2)[nH]c1=O` gave PGC1a Ac signal -43.
Screening Cc1ccc(C)c(C(=O)Cn2ncc(Cl)c(Cl)c2=O)c1 returned PGC1a Ac signal 485*.
`Cc1cccc(S(=O)(=O)N2C[C@@H]3N[C@H](C2)C3c2ccc(-c3ccccc3C)cc2)c1` (stereo not given in full) gave PGC1a Ac signal 166*.
Cc1cc(C)c(C#N)c(N2CCN(c3ccccc3)CC2)n1 was read as PGC1a Ac signal -49.
For COc1ccc(/C=N/NC(=O)c2cccnc2)cc1CN1CCOCC1 the results were PGC1a Ac signal -42.
`O=c1[nH][nH]c(-c2ccccc2)c1C=Nc1ccccc1Cl` gave PGC1a Ac signal -41.
Screening O=C(COc1ccccc1Cl)Nc1ccc(Cl)cn1 returned PGC1a Ac signal 98*.
C=CCn1c(SCC(=O)Nc2ccc(C(=O)O)cc2)nnc1-c1cccnc1 was read as PGC1a Ac signal -40.
For Cn1c(CN2CCCC2)nc2cc(NC(=O)COc3ccc(Cl)cc3)ccc21 the results were PGC1a Ac signal -52.
COc1cccc(OC)c1NC(=O)C1CCCN1C(=O)NCc1ccccc1 (stereo not given) was read as PGC1a Ac signal -97.
For COc1ccc(S(=O)(=O)N2CCCCN3[C@@H](CO)[C@@H](c4ccc(C5=CCCCC5)cc4)[C@@H]3C2)cc1 the results were PGC1a Ac signal 57*.
For Cc1c(CNCCc2ccc(Cl)cc2)c(C(=O)O)c(C)n1-c1ccccc1 the results were PGC1a Ac signal -41.
Screening O=C(CCC1CCCN(C(=O)c2cc(C3CC3)[nH]n2)C1)N1CCN(c2ccccn2)CC1 (stereo not given) returned PGC1a Ac signal -98.
For CCCOc1ccc2c(c1)C(=NN=C(N)N)c1cc(OCCC)ccc1-2 the results were PGC1a Ac signal 75*.
Screening O=C(Cc1cccc(NC(=O)C2CCN(C(=O)c3ccccc3)CC2)c1)Nc1cccc(C(=O)N2CCCCC2)c1 returned PGC1a Ac signal -42.
COc1ccccc1NC(=O)/C=C1\SCC(=O)N1C was read as PGC1a Ac signal -93.
`COCCNC(=O)/C(C#N)=C/C=C/c1ccccc1[N+](=O)[O-]` gave PGC1a Ac signal 104*.
`Cc1ccccc1S(=O)(=O)NCC[C@@H]1CC[C@@H](NC(=O)C2CCOCC2)[C@H](CO)O1` gave PGC1a Ac signal -58.
For CC1(Cc2ccc(Cl)s2)C(=O)Nc2c(Cl)ccc(Cl)c21 (stereo not given) the results were PGC1a Ac signal 65*.
Screening Cc1cc(Nc2ccccc2)cc(=O)n1C returned PGC1a Ac signal -59.
Cn1nnnc1Sc1ncnc2scc(-c3cc4ccccc4o3)c12 was read as PGC1a Ac signal 106*.
`O=C(Nc1ccccc1)C1=C(c2ccccc2)S(=O)(=O)CCS1(=O)=O` gave PGC1a Ac signal 104*.
Screening Cc1ccc(S(=O)(=O)CCSC(=N)N)cc1 returned PGC1a Ac signal 67*.
O=C(NCc1ccc2c(c1)OCO2)c1ccc(NC(=O)C2CCCO2)cc1 (stereo not given) was read as PGC1a Ac signal 66*.
For CN(C)CCNc1oc(COc2ccc(-c3ccccc3)cc2)nc1C#N the results were PGC1a Ac signal -58.
Screening O=C(OCn1ncc(Cl)c(Cl)c1=O)c1ccc(C(F)(F)F)cc1 returned PGC1a Ac signal 154*.
`Cn1ncc2c(O/N=C(\N)c3ccc(C(C)(C)C)cc3)ncnc21` gave PGC1a Ac signal -96.
For O=C(Cc1ccccn1)NCC[C@H]1CC[C@H](NC(=O)Nc2ccc(C(F)(F)F)cc2)[C@H](CO)O1 the results were PGC1a Ac signal -48.
For COC(=O)Cn1ccc(-c2ccc(Cl)cc2)c(C#N)c1=O the results were PGC1a Ac signal -49.
`Cc1cccc(C(=O)O/N=C/c2c(Cl)n(C)c3ccccc23)c1` gave PGC1a Ac signal 1.
